Measured values of several laboratories.
Each line is one published result; the experiments were not run side by side.
Target: Bone morphogenetic protein receptor type-1B (BMPR1B, Homo sapiens, UniProt O00238)

N#Cc1ccc(Nc2ccc3[nH]c(=O)[nH]c3c2)c(Cl)c1
remaining binding (cell-free assay; competition with immobilised ligand; 1 µM): 100%

Cc1ccc(C(=O)Nc2ccc(CN3CCN(C)CC3)c(C(F)(F)F)c2)cc1C#Cc1cnc2cccnn12
remaining activity (enzyme activity; 23.5 nM): 96%

Cc1cc(NC(=O)c2cccc3cc(-c4cccc5[nH]nc(N)c45)ccc23)ccc1F
activity vs control (enzyme activity; inhibitor; 0.1 µM): 100%

CNC(=O)c1ccc(Nc2ncc(C(F)(F)F)c(NCc3nccnc3N(C)S(C)(=O)=O)n2)cc1
remaining binding (cell-free assay; competition with immobilised ligand; 0.1 µM): 65%

Cc1sc(C(=O)NC2COC2)cc1-n1cc(NC(=O)Nc2c(F)cccc2Cl)cn1
remaining activity (enzyme activity; inhibitor; 10 µM): 104%

CN1CC(Oc2cnc(C#N)cc2-c2ccn3nc(NC(=O)C4CC4)cc3c2)C1
inhibition (enzyme activity; inhibitor; 1 µM): -1%

COc1cc(Cl)c(C(=O)N[C@@H](CN[C@H]2CC[C@@H](N)CC2)Cc2ccc(C#N)cc2)cc1-c1ccc(CN[C@H](C)c2ccc(C)cc2)o1
remaining activity (enzyme activity; inhibitor; 1 µM): 101%

Cc1cnc(NC2CCOCC2)nc1-n1cnc(C(=O)NC(CN)c2cc(F)cc(Cl)c2)c1 (stereo not shown)
remaining activity (enzyme activity; inhibitor; radiometric; 1 µM): 106%

Cc1ccc(NC(=O)c2ccc(C)c(C(F)(F)F)c2)cc1C#Cc1nn(C2CCC(O)CC2)c2ncnc(N)c12 (stereo not shown)
remaining signal (cell-free assay; 10 µM): 18%

Nc1ncnc2occ(-c3ccc(NC(=O)Nc4cc(C(F)(F)F)ccc4F)cc3)c12
remaining signal (cell-free assay; 20 µM): 37%

O=C(Nc1cnn(-c2csc(C(=O)NC3COC3)c2)c1)Nc1ccccc1Cl
remaining activity (enzyme activity; inhibitor; 5 µM): 109%

C[C@@H]1CCN(c2nccc(-c3cnn4ncccc34)n2)C1
remaining binding (binding; 1 µM): 68%

CC(C)(O)[C@H]1CC[C@H](Nc2ccc3ncc(-c4cccc(C(F)(F)F)c4)n3n2)CC1
remaining activity (enzyme activity; inhibitor; 1 µM): 147%
